The results in this text go back to PubChem BioAssay AID624399 (The Scripps Research Institute Molecular Screening Center, 2012).

The source made the active and inactive calls.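 How the source made its calls: active means increase in reporter activity of 20% or more; inactive means increase below 20%, or a negative response.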

The subject of the assay is BG1Luc4E2 cells, ERE-luciferase luminescence, 24 h. In words: activators of ER-driven luciferase reporter, late-stage follow-up, counter-screen for AHR activator project, BG1Luc4E2 ovarian carcinoma cells, luminescence (AID 624399). The settings on record: at 10 µM; active compounds read high. In outline:
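Doses: Single test concentration of 10 µM per compound | Material: BG1Luc4E2 cells, firefly luciferase reporter under two synthetic EREs | Measured by: Firefly luciferase luminescence measured after cell lysis | Timing: 5-day estrogen depletion, then 24 h compound exposure at 37 °C | Read-out basis: Maximum % reporter activation | Medium: Phenol red-free DMEM with charcoal-stripped serum, estrogen-depleted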
In the case of `Nc1nc(Cl)cc(Nc2ccccc2F)n1`, the activation was -0.9% (inactive). `Cc1ccc(O)c(-c2cc(-c3ccccc3Cl)[nH]n2)c1`: the activation is 11.6% (inactive). For `Cc1ccc(-c2cc(-c3cccc(F)c3)n[nH]2)c(O)c1`, the activation was 3.8% (inactive).

For `COc1ccc(O)c(-c2cc(-c3cccs3)[nH]n2)c1`, the activation was -3% (inactive). On to `CN(Cc1cc(-c2cccs2)n[nH]1)Cc1coc2ccccc2c1=O`, for which the activation is -2.6% (inactive). Turning to `COc1ccc(-c2cc(-c3ccc(C)cc3O)[nH]n2)cc1`, the activation was -7.2% (inactive).

Regarding `COc1ccc(Cl)cc1NC(=O)c1ccc(C(=O)Nc2cc(Cl)ccc2OC)nc1`, the activation was -3.6% (inactive).

Take `Cc1ccc(-c2cc(-c3ccc(Cl)cc3)n[nH]2)c(O)c1`: the activation was 3.2% (inactive). In the case of `Cc1cc(Br)cc(C)c1Nc1ccnc(Nc2ccc(C#N)cc2)n1`, the activation is -3.5% (inactive). Take `Cc1ccc(-c2cc(-c3ccc(F)cc3)n[nH]2)c(O)c1`: the activation was 5.8% (inactive). Consider `Cc1cccc(NC(=O)c2cc(-c3ccc(C)cc3O)n[nH]2)c1`, for which the activation was 1.8% (inactive). The value for `O=C(CSc1nc2ccccc2s1)Nc1ccc(Cl)cn1` was -2% (inactive); that for `COc1ccc(NC(=O)c2ccc(C(=O)Nc3ccc(OC)cc3OC)nc2)c(OC)c1` was -0.5% (inactive); that for `Cc1cccc(C)c1NC(=O)c1ccc(C(=O)Nc2c(C)cccc2C)nc1` was -5.1% (inactive).

As to `CCOC(=O)c1c(C)nn(-c2cc(Cl)ccc2Cl)c1C`, the activation is -3.3% (inactive). As to `Cc1csc(SCC(=O)Nc2ccccn2)n1`, the activation was -2.6% (inactive). As to `O=C(CSc1nc2ccccc2s1)Nc1ccccn1`, the activation was -1% (inactive).

Turning to `COc1ccc(Nc2cc(Cl)nc(N)n2)cc1`, the activation was 2.2% (inactive). In the case of `CCOc1ccccc1NC(=O)c1ccc(C(=O)Nc2ccccc2OCC)nc1`, the activation is -2.8% (inactive). `Cc1ccnc(NC(=O)CSc2nc3ccccc3s2)c1`: the activation was -3.7% (inactive).

As for `Nc1nc(Cl)cc(Nc2ccc(Oc3ccccc3)cc2)n1`, the activation is 3.3% (inactive). As to `Cc1cc(Nc2ccc(F)cc2)nc(N)n1`, the activation is -2.7% (inactive).

Regarding `O=C(CSc1nc(-c2ccc(F)cc2)cs1)Nc1ccccn1`, the activation is 1% (inactive). `Cc1ccc(NC(=O)c2ccc(C(=O)Nc3ccc(C)cc3C)nc2)c(C)c1`: the activation is -1.6% (inactive).

As for `COc1ccc(Nc2cc(Cl)nc(N)n2)cc1OC`, the activation was 13.6% (inactive).
